Data from ChEMBL document CHEMBL4350976, “Sequence modification of heptapeptide selected by phage display as homing device for HT-29 colon cancer cells to improve the anti-tumour activity of drug delivery systems” (Eur J Med Chem, 2019).
Where a SMILES comes first, the peptide text is derived from it. The star is where a group is joined. X1 = COc1cccc2c1C(=O)c1c(O)c3c(c(O)c1C2=O)C[C@@](O)(/C(C)=N/OCC(=O)*)C[C@@H]3O[C@H]1C[C@H](N)[C@H](O)[C@H](C)O1

Legend:
[1] = Stability in serum free medium at 30 uM incubated for 3 hrs by LC/MS analysis
Outline: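 Conjugates (30 μM) were incubated at 37 °C in serum-free medium. Samples were taken at 0 and 3 h, quenched with acetic acid, lyophilised, desalted on C18 spin columns and analysed by LC-MS.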

[2] = Stability in 2.5% fetal bovine serum containing medium assessed as drug decomposition measured as Dau=Aoa-LR-OH and H-RYVHLPYAT-NH2 metabolite formation with loss of sugar content at 30 uM measured after 24 hrs by LC/MS analysis; format: ADME, cell-free, Bos taurus; settings: cattle
Outline: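 Conjugates (30 μM) were incubated at 37 °C in medium containing 2.5% FBS. Samples were taken at 0, 3, 6 and 24 h, quenched with acetic acid, lyophilised, desalted on C18 spin columns and analysed by LC-MS. Cleavage products were identified by mass.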

[3] = test system: HT-29; assay: Cytostatic activity against human HT-29 cells preincubated for 24 hrs under serum free condition followed by compound washout and further incubation for 48 hrs in presence of serum by MTT assay; format: functional, cell-based
Outline: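 HT-29 cells were exposed to the compound for 24 h, washed, and kept a further 48 h. Viability was read by MTT. Absorbances were normalized to untreated controls and fitted by nonlinear regression to dose-response curves to give IC50.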

[4] = Drug uptake in human HT-29 cells at 100 uM incubated for 3 hrs by flow cytometry; format: ADME, cell-based; settings: ht-29, 3 h
Outline: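 HT-29 cells were exposed to 100 µM conjugate for 3 h. Flow cytometry recorded the percentage of Dau-positive cells and the mean fluorescence intensity, in duplicate.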

[5] = Retention time of the compound using 0.1% TFA in water and 0.1% TFA in acetonitrile-water (80:20 v/v) as eluents by RP-HPLC analysis; format: physicochemical
Outline: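 Analytical RP-HPLC. Eluent A was 0.1% TFA in water and eluent B was 0.1% TFA in acetonitrile-water (80:20, v/v). Gradient: 0% B held to 5 min, then to 90% B at 50 min. Flow 1 mL/min, detection at 220 nm. The column was a Phenomenex Aeris Peptide XB-C18 (250×4.6 mm, 3.6 μm) or a Nucleosil C18 (5 μm, 100 Å, 250×4.6 mm), depending on the conjugate series.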

[6] = Drug uptake in human HT-29 cells at 50 uM after 90 mins by fluorescence based confocal microscopic analysis; format: ADME, cell-based; settings: ht-29, 1.5 h
Outline: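 HT-29 cells were incubated with 50 µM compound in RPMI for 90 min. Imaging was by confocal microscopy, with Dau detected at 550–600 nm emission.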

COc1cccc2c1C(=O)c1c(O)c3c(c(O)c1C2=O)C[C@@](O)(/C(C)=N/OCC(=O)N[C@@H](CC(C)C)C(=O)N[C@@H](CCCNC(=N)N)C(=O)N[C@@H](CCCNC(=N)N)C(=O)N[C@@H](Cc1ccc(O)cc1)C(=O)N[C@H](C(=O)N[C@@H](Cc1cnc[nH]1)C(=O)N[C@@H](CC(C)C)C(=O)N1CCC[C@H]1C(=O)N[C@@H](Cc1ccc(O)cc1)C(=O)N[C@@H](C)C(=O)N[C@H](C(N)=O)[C@@H](C)O)C(C)C)C[C@@H]3O[C@H]1C[C@H](N)[C@H](O)[C@H](C)O1 (X1-LRRYVHLPYAT-NH2)
Stability [1]: Stable
Stability [2]: Unstable
IC50 [3]: > 50 µM
Drug uptake [4]: Not Active
Retention time [5]: 31.2 to 31.3 min
Drug uptake [6]: Not Active
